Measured values taken from ChEMBL document CHEMBL5126550, “In Silico Optimized Stapled Peptides Targeting WASF3 in Breast Cancer” (2022).
Values belong to the molecule of their own block, whether it stands above or below them. The source made the active and inactive calls. The calls are words filed in the database; no cut-off is given here. Square brackets hold non-standard residues; d marks the D form. Peptide text beside a SMILES is read from it. Gly(pent-4-enyl) = C=CCCC[C@H](N)C(=O)O

Columns and labels:
[1] = molecular target: T1, Actin-binding protein WASF3 (Homo sapiens) (UniProt Q9UPY6); assay: Degradation of WASF3 in human serum starved MDA-MB-231 cells assessed as reduction in ABI2 expression at 2 uM measured after 72 hrs by Western blot analysis; type: cell-based
T1 sequence (whole entry): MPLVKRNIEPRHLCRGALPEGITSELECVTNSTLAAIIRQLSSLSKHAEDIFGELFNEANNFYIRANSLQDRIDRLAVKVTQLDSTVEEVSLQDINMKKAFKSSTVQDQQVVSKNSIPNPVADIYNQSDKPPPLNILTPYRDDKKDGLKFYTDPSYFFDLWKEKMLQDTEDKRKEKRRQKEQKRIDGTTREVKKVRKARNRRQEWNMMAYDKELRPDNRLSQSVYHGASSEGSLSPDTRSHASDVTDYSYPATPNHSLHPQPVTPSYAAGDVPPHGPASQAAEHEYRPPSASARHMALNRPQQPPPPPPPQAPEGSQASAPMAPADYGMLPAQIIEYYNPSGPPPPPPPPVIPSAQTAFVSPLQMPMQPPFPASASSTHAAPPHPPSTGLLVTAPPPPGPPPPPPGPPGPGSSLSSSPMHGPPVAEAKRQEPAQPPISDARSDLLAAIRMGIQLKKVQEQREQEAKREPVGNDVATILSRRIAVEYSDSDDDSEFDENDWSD
Outline: (§1)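 Cells treated 72 h with peptides or controls. Lysates immunoblotted for ABI2 and WASF3. Band densitometry from three independent Western blots.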

[2] = tested on: MDA-MB-231; assay: Antiinvasive activity against human MDA-MB-231 cells assessed as reduction in cell motility at 2 uM incubated for 18 hrs by wound healing assay; type: functional, cell-based
[3] = molecular target: T1, Actin-binding protein WASF3 (Homo sapiens); assay: Degradation of WASF3 in human serum starved MDA-MB-231 cells assessed as reduction in WASF3 expression at 2 uM measured after 72 hrs by Western blot analysis; type: cell-based; outline: as §1
[4] = molecular target: Abl interactor 2 (Homo sapiens) (UniProt Q9NYB9); assay: Binding affinity to ABI2 in human MDA-MB-231 cells at 2 uM measured after 4 hrs by measuring pulldown using streptavidin agarose resin by immunoblot analysis
[5] = tested on: MDA-MB-231; assay: Antiinvasive activity against human MDA-MB-231 cells assessed as reduction in number of invading cells incubated for 24 hrs by crystal violet staining based matrigel trans well migration assay; type: functional, cell-based; conditions: dose 0.5-2 µM, DDE = dose-dependent effect
Outline: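 Matrigel invasion assay with peptide at 0.5–2 μM, scramble control (2 μM), reference peptide (10 μM) or DMSO. Invading cells fixed with paraformaldehyde, stained with crystal violet, imaged and counted in ImageJ. At least three independent assays; mean ± SD; one-way ANOVA with Bonferroni test.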

[6] = tested on: MDA-MB-231; assay: Antiinvasive activity against human MDA-MB-231 cells assessed as reduction in cell motility at 0.5 to 2 uM incubated for 18 hrs by wound healing assay relative to control; type: functional; set-up: scale not given: the % may be the effect or the level left; conditions: dose 0.5-2 µM
[7] = tested on: MDA-MB-231; assay: Drug uptake in human MDA-MB-231 cells by measuring uptake of fluorescence intensity in cytoplasm at 10 uM measured after 4 hrs by fluorescence microscopy method; type: functional, cell-based
Outline: (§2)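 Cells incubated 4 h with 5(6)-carboxyfluorescein-labeled peptide (2 μM or 10 μM) or DMSO. Cytoplasmic fluorescence imaged by fluorescence microscopy. n = 4.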

[8] = tested on: MDA-MB-231; assay: Drug uptake in human MDA-MB-231 cells by measuring uptake of fluorescence intensity in cytoplasm at 2 uM measured after 4 hrs by fluorescence microscopy method; type: functional, cell-based; outline: as §2
[9] = tested on: MDA-MB-231; assay: Induction of WRC disruption in human MDA-MB-231 cells assessed as increase in actin stress fiber formation at 2 uM incubated for 4 hrs by phalloidin-iFluor 594 dye based inverted fluorescent microscopic method; type: functional, cell-based
Outline: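 Cells treated 4 h with biotin-labeled peptides, scramble control or DMSO. Cells then fixed, permeabilized and stained with phalloidin-iFluor 594 to show polymeric actin stress fibers by fluorescence imaging. n = 4.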

[10] = tested on: MDA-MB-231; assay: Antiinvasive activity against human MDA-MB-231 cells assessed as reduction in cell motility incubated for 18 hrs by wound healing assay relative to control; type: functional, cell-based; conditions: dose 0.5-2 µM, DDE = dose-dependent effect
[11] = Downregulation of MMP9 expression in human MDA-MB-231 cells at 2 uM measured after 72 hrs by immunoblot analysis relative to control; type: functional
Outline: (§3)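 Cells exposed 72 h to peptides, scramble control or vehicle. MMP9 protein levels measured by immunoblotting and quantified by densitometry across three independent blots. Levels compared against scramble control and vehicle.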

[12] = tested on: MDA-MB-231; assay: Downregulation of MMP9 expression in human MDA-MB-231 cells at 2 uM measured after 72 hrs by immunoblot analysis; type: functional, cell-based; outline: as §3
[13] = tested on: MDA-MB-231; assay: Drug uptake in human MDA-MB-231 cells by measuring uptake of fluorescence intensity in cytoplasm at 10 uM measured after 4 hrs by fluorescence microscopy method

Abl interactor 2 (Homo sapiens), sequence (Q9NYB9 whole entry, looked up): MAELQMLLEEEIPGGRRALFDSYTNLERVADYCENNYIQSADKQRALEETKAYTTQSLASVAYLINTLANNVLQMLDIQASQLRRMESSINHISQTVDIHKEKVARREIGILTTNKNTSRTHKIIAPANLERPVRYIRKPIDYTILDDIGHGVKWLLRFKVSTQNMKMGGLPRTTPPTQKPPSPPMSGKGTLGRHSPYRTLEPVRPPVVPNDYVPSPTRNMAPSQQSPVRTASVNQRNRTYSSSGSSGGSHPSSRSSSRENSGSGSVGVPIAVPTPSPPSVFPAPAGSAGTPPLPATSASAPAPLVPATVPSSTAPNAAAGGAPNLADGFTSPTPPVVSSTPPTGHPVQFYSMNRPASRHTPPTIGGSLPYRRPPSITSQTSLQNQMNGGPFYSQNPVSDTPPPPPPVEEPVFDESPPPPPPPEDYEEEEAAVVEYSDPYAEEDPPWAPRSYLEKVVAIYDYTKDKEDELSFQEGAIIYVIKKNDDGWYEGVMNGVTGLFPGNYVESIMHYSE

Activity [1]: Active
Activity [3]: Active
Activity [4]: Active
Compound: C=CCCC[C@H](NC(=O)[C@H](CCCCN)NC(=O)[C@H](CO)NC(=O)[C@H](CC(C)C)NC(=O)[C@H](CCCC=C)NC(=O)[C@H](CO)NC(=O)[C@H](CC(C)C)NC(=O)[C@H](CCCCN)NC(=O)[C@H](CCCNC(=N)N)NC(=O)[C@@H](NC(=O)[C@@H](NC(=O)[C@@H](N)CCCCN)[C@@H](C)CC)[C@@H](C)CC)C(=O)N[C@@H](C)C(=O)N[C@@H](CCC(=O)O)C(=O)N[C@@H](CCCCN)C(=O)N[C@H](C(=O)N[C@@H](Cc1ccccc1)C(=O)NCC(=O)N[C@@H](CCC(=O)O)C(=O)N[C@@H](CC(C)C)C(=O)N[C@@H](Cc1ccccc1)C(=O)N[C@@H](CCCCN)C(=O)O)[C@@H](C)CC (H-KIIRKLS[Gly(pent-4-enyl)]LSK[Gly(pent-4-enyl)]AEKIFGELFK-OH)
Activity [2]: Active
Activity [5]: Dde
Activity [6]: 48%
Drug uptake ([7]; dose 2.0 µM, in the assay text read “at 2 uM” for “at 10 uM”): Active
Drug uptake [8]: Active
Activity [9]: Active
Activity [10]: Dde
Activity [11]: 40%
Activity [12]: Active

Compound: C=CCCC[C@H](NC(=O)[C@H](CO)NC(=O)[C@H](CC(C)C)NC(=O)[C@H](CCCCN)NC(=O)[C@H](CO)NC(=O)[C@H](CC(C)C)NC(=O)[C@H](CCC(N)=O)NC(=O)[C@H](CCCNC(=N)N)NC(=O)[C@@H](NC(=O)[C@@H](NC(=O)[C@@H](N)CCCCN)[C@@H](C)CC)[C@@H](C)CC)C(=O)N[C@@H](Cc1cnc[nH]1)C(=O)N[C@@H](C)C(=O)N[C@@H](CCC(=O)O)C(=O)N[C@@H](CCCC=C)C(=O)N[C@H](C(=O)N[C@@H](Cc1ccccc1)C(=O)NCC(=O)N[C@@H](CCC(=O)O)C(=O)N[C@@H](CC(C)C)C(=O)N[C@@H](Cc1ccccc1)C(=O)N[C@@H](CCCCN)C(=O)O)[C@@H](C)CC (H-KIIRQLSKLS[Gly(pent-4-enyl)]HAE[Gly(pent-4-enyl)]IFGELFK-OH)
Activity [2]: Active

Compound: C=CCCC[C@H](NC(=O)[C@H](CO)NC(=O)[C@H](CC(C)C)NC(=O)[C@H](CCC(N)=O)NC(=O)[C@H](CCCC=C)NC(=O)[C@@H](NC(=O)[C@@H](NC(=O)[C@@H](N)CCCCN)[C@@H](C)CC)[C@@H](C)CC)C(=O)N[C@@H](CC(C)C)C(=O)N[C@@H](CO)C(=O)N[C@@H](CCCCN)C(=O)N[C@@H](Cc1cnc[nH]1)C(=O)N[C@@H](C)C(=O)N[C@@H](CCC(=O)O)C(=O)N[C@@H](CCCCN)C(=O)N[C@H](C(=O)N[C@@H](Cc1ccccc1)C(=O)NCC(=O)N[C@@H](CCC(=O)O)C(=O)N[C@@H](CC(C)C)C(=O)N[C@@H](Cc1ccccc1)C(=O)N[C@@H](CCCCN)C(=O)O)[C@@H](C)CC (H-KII[Gly(pent-4-enyl)]QLS[Gly(pent-4-enyl)]LSKHAEKIFGELFK-OH)
Activity [2]: Active

Activity [1]: Active
Activity [3]: Active
Compound: C=CCCC[C@H](NC(=O)[C@H](CO)NC(=O)[C@H](CC(N)=O)NC(=O)[C@@H](NC(=O)[C@H](CCCC=C)NC(=O)[C@H](CCCCN)NC(=O)[C@H](CCC(=O)O)NC(=O)[C@@H](N)CC(C)C)[C@@H](C)O)C(=O)N[C@@H](CC(C)C)C(=O)N[C@@H](C)C(=O)N[C@@H](CCCCN)C(=O)N[C@H](C(=O)N[C@H](C(=O)N[C@@H](CCCNC(=N)N)C(=O)N[C@@H](CCC(N)=O)C(=O)N[C@@H](CC(C)C)C(=O)O)[C@@H](C)CC)[C@@H](C)CC (H-LEK[Gly(pent-4-enyl)]TNS[Gly(pent-4-enyl)]LAKIIRQL-OH)
Drug uptake ([7]; dose 10.0 µM): Active
Drug uptake [13]: Active

Compound: C=CCCC[C@H](NC(=O)[C@H](CCCNC(=N)N)NC(=O)[C@@H](NC(=O)[C@@H](NC(=O)[C@@H](N)CCCC=C)[C@@H](C)CC)[C@@H](C)CC)C(=O)N[C@@H](CC(C)C)C(=O)N[C@@H](CO)C(=O)N[C@@H](CCCCN)C(=O)N[C@@H](CC(C)C)C(=O)N[C@@H](CO)C(=O)N[C@@H](CCCCN)C(=O)N[C@@H](Cc1cnc[nH]1)C(=O)N[C@@H](C)C(=O)N[C@@H](CCC(=O)O)C(=O)N[C@@H](CCCCN)C(=O)N[C@H](C(=O)N[C@@H](Cc1ccccc1)C(=O)NCC(=O)N[C@@H](CCC(=O)O)C(=O)N[C@@H](CC(C)C)C(=O)N[C@@H](Cc1ccccc1)C(=O)N[C@@H](CCCCN)C(=O)O)[C@@H](C)CC (H-[Gly(pent-4-enyl)]IIR[Gly(pent-4-enyl)]LSKLSKHAEKIFGELFK-OH)
Activity [2]: Active
